# Source: PubChem BioAssay
# RAD52 anneal inh = blocks human RAD52 DNA annealing; recombinant RAD52 DNA annealing, FRET fluorescence; inhibition, % at 18.7 µM; 360,000 compounds, 0.46% hits;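 active means every replicate showing at least 50% inhibition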
# Target sequence (P43351 whole entry, looked up): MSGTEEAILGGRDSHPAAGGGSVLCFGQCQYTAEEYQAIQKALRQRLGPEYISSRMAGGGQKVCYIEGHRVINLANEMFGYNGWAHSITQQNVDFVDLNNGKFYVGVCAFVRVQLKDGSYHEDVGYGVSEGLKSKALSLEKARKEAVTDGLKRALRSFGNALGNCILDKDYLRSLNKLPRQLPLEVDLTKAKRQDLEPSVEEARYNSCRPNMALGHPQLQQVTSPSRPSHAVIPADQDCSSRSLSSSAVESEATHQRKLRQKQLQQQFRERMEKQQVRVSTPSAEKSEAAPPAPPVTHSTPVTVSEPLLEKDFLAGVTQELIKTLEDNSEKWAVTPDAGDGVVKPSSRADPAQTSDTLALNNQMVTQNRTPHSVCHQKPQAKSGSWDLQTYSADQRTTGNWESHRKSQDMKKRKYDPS
# AF4-AF9 inh = inhibitors of human MLL-AF4/AF9 interaction; P42568; AlphaScreen, biotin-AF4 peptide binding to FLAG-AF9; inhibition, % at 10 µM; 350,000 compounds, 0.47% hits; AID 651704;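 active means every replicate reaching a set inhibition limit, whatever the replicate mean, cut at about 25% in these data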;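 further: 0% = plate neutral control median and 100% = total signal loss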
# FN deposit inh = fibronectin deposition inhibition; AH1F fibroblasts, Alexa488-fibronectin deposition fluorescence, overnight; inhibition, % at 12.6 µM; 350,000 compounds, 0.086% hits;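 active means mean inhibition across replicates of 30% or more, regardless of how many single replicates reach that level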;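 further: positive control wells lacked labelled fibronectin entirely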
#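 Material: AH1F fibroblasts assembling fluorescent fibronectin matrix; amount: 10000 AH1F cells/well; medium: DMEM, 2% serum; reagent: Alexa488-fibronectin, 24 nM final in well; dosing: single compound dose, delivered by pin transfer; incubation: 1 h adhesion, overnight exposure; detection: fluorescence after three HBSS washes, excitation 485 nm, emission 525 nm; measure: fibronectin deposition inhibition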
# NSD2 inh = inhibitors of human histone methyltransferase NSD2 | 310,000 compounds, 0.54% hits | inhibition, % at 12.5 µM | NSD2 peptide methylation, AlphaScreen, 120 min | O96028; in the data active means inhibition above about 50%
# Glyco luc inh = blocks N-linked glycosylation in D54 reporter cells | D54 ERlucT glycosylation luciferase reporter, 24 h; percent of 100 nM tunicamycin response | reporter increase, % at 12.5 µM | 360,000 compounds, 0.23% hits;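 active means mean luciferase reporter signal, scaled so untreated is 0 and the glycosylation-blocking control 100, at or above a set limit in every replicate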;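 further: luciferase carries N-glycosylation sites so blocking glycosylation raises the light; 0% = median of neutral control wells and 100% = median of 100 nM tunicamycin wells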
# RAD54 inh = blocks human RAD54 Holliday junction branch migration; Q92698; FAM/BHQ fluorescence; inhibition, % at 10.4 µM; 360,000 compounds, 0.14% hits; AID 602329;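 active means mean normalized replicate activity at least 40 and at least half of replicates scoring 40 or more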;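 further: 0% = median of neutral control wells and 100% = median of positive control wells; inhibitors cause a drop in the FAM fluorescence signal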
# Alpha interfer = AlphaScreen signal interference counter-screen hit; shares compounds with AF4-AF9 inh; signal luminescence; AC50, µM (highest dose often 12 µM), without a hit: top-dose activity change, negative = inhibition; 530 compounds, 45% hits; AID 720494; cut-off not given, nearly all actives have AC50 up to about 14 µM
# DNA binder FP = binds DNA, flagging false RAD52 inhibitor hits; shares compounds with RAD52 anneal inh; Salmon sperm DNA/acridine orange FP displacement, DNA binding; AC50, µM; 1,000 compounds, 8% hits; AID 652128;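 active means fitted half-maximal concentration for signal loss at or below twice the highest dose tested, in every separate run, actives reach about 64 µM in these data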
# AlphaScreen art = AlphaScreen assay artifact in NSD2 counter-screen; shares compounds with NSD2 inh; AlphaScreen artifact counterscreen, preloaded methylated H4 peptide; AC35, µM (top dose mostly 10 µM), without a hit: at the top dose activity change, negative = signal loss; 1,500 compounds, 9.4% hits; call rule not given here
# An asterisk follows results filed as active; i = inactive; ? = inconclusive; nt = no result shown. A selection: hits, their analogues and other compounds. The true share with any hit is near 1.2%.
SMILES,RAD52 anneal inh,AF4-AF9 inh,FN deposit inh,NSD2 inh,Glyco luc inh,RAD54 inh,Alpha interfer,others
CN(C)c1ccc(C(CN)c2c[nH]c3ccccc23)cc1 (centres undefined),84.1*,30.2*,-11.0,4.8,-1.9,-7.6,-33.1%,DNA binder FP=i
Cn1c(=O)cc2c3c(c(N4CCCCC4)ccc31)C(=O)c1ccccc1-2,-58.9,54.3*,0.7,71.0*,27.8*,10.8,10.3µM*,AlphaScreen art=7.83µM*
CCCC(=O)N1CCC2(CC1)CN(C(=O)Nc1c(C)noc1C)[C@@H](CO)c1c2c2ccc(OC)cc2n1C,9.7,0.6,nt,nt,nt,nt,nt,
CN(C)CCNC(=O)c1cccc(-c2cc(NC=O)c3ncc(-c4cccc(C(F)(F)F)c4)n3c2)c1,73.7*,35.8*,3.5,10.0,-0.2,35.4,-32.6%,DNA binder FP=i
N#C/C(N=Nc1ccccc1O)=N\Nc1ccccc1O,-8.2,34.3*,0.1,nt,-22.0,2.9,8.51µM*,
CC1CCC2(CC1)NC(=O)N(CC(=O)Nc1cccc(S(=O)(=O)N(C)c3ccccc3)c1)C2=O (centres undefined),-25.4,2.9,-24.4,-0.9,14.1,18.8,nt,
COc1ccc(S(=O)(=O)N[C@@H]2CC[C@@H](CC(=O)NCc3ccccc3F)O[C@H]2CO)cc1,-7.0,0.0,nt,nt,nt,-4.2,nt,
CCOC(=O)c1c(C)n(-c2ccc(C)cc2)c2ccc(OCC(O)CNCCCO)cc12 (centres undefined),82.5*,27.1*,6.2,nt,-5.3,nt,-18.5%,DNA binder FP=i
COc1ccc(OC)c(C2=NOC(C(=O)Nc3c(C)n(C)n(-c4ccccc4)c3=O)C2)c1 (centres undefined),0.1,-7.6,5.7,nt,2.6,7.1,4.6%,
CCCN1CCN(CCCNC(=O)c2cc3c(s2)-c2c(C)cccc2OC3)CC1,33.9,10.0,-0.2,-12.8,-1.1,38.6,nt,
COc1cccc2sc(N(CCCN(C)C)C(=O)c3ccc(S(=O)(=O)N4CCCc5ccccc54)cc3)nc12,45.1,36.1*,2.3,5.8,-2.4,12.4,-17.7%,
COc1ccc(-c2cnc3c(c2)C(=O)N([C@@H](C)CO)C[C@@H](C)[C@@H](CN(C)C(=O)C2CCC2)O3)cc1,-6.0,-4.2,nt,nt,nt,4.0,nt,
C[C@@H]1CN([C@@H](C)CO)C(=O)c2cc(NC(=O)c3ccncc3)ccc2O[C@@H](C)CCCCO[C@H]1CN(C)Cc1ccncc1,-14.8,-3.2,-5.0,nt,nt,3.9,nt,
CN=c1scc(-c2cccs2)n1/N=C/c1ccccc1O,-9.7,30.9*,nt,1.1,-25.3,nt,-22.6%,
N#C/C(C(N)=O)=c1/ccc2c(c1)N1C3=C(CCCC3)CC3CCCCC31N=2 (centres undefined),nt,84.5*,1.9,50.3*,nt,-39.0,2.71µM*,AlphaScreen art=5.45µM*
CCCCCc1cc(=O)oc2c(C(CCN3CCCC3)c3cc(OC)c(OC)c(OC)c3)c(OC)cc(OC)c12 (centres undefined),59.3*,12.6,-12.2,nt,-6.5,6.7,nt,DNA binder FP=i
CC(C)c1ccc(/C=C(\c2nc3ccccc3[nH]2)S(=O)(=O)c2ccccc2)cc1,nt,nt,12.4,-1.3,-5.9,nt,nt,
Clc1ccc(-c2nc(NCCCN3CCOCC3)c3ccccc3n2)cc1,1.6,nt,18.4,-3.1,-1.8,23.8,nt,
c1ccc2c(Nc3ccc4c(c3)OCCO4)c3c(nc2c1)CCCC3,20.8,23.8,-0.2,10.3,0.9,nt,-28.8%,
CCN(CC)c1ccc(C(=C2C=CC(=[N+](CC)CC)C=C2)c2ccc(N(CC)CC)cc2)cc1,51.6*,98.1*,60.4*,154.2*,-23.3,16.6,0.256µM*,DNA binder FP=i;AlphaScreen art=0.428µM*
C[C@@H]1CN([C@H](C)CO)C(=O)c2cc(NS(=O)(=O)c3ccccc3)ccc2O[C@@H]1CN(C)S(=O)(=O)c1cn(C)cn1,-13.1,-2.2,nt,nt,nt,4.2,nt,
CN(C)c1cccc2c1C(=O)c1ccccc1C2=O,8.8,42.7*,nt,60.1*,1.0,nt,13.2µM*,AlphaScreen art=2.2µM*
CCN(CC)c1ccc(CN2CCC(C(=O)NCc3ccc(C)cc3)CC2)cc1,16.6,?,7.9,8.7,-2.3,nt,-34.5%,
C[C@H]1CN([C@@H](C)CO)C(=O)Cc2cc(NC(=O)C3CCCCC3)ccc2O[C@H]1CN(C)Cc1ccccc1,-4.2,1.9,nt,nt,nt,-0.6,nt,
CCCCc1nc2sc3c(SCC(=O)NCc4ccco4)ncnc3c2c2c1CCC2,nt,nt,-11.5,-16.0,-1.7,-9.6,nt,
SMILES,RAD52 anneal inh,AF4-AF9 inh,FN deposit inh,NSD2 inh,Glyco luc inh,RAD54 inh,Alpha interfer,others
CN(Cc1cnn(C)c1)C(=O)c1cc(COc2c(F)cccc2F)on1,-3.4,-1.4,nt,0.7,1.0,-4.3,nt,
CCN(CC)CCNc1ncnc2c1sc1nc(N3CCOCC3)c3c(c12)CCCC3,66.3*,7.1,3.8,29.2,-9.6,nt,nt,DNA binder FP=65.1µM*
CN(C)CCCNC(=O)c1ccc(-c2cc(O)c3ncccc3c2)cc1,101.1*,87.3*,7.1,nt,-3.6,38.0,1.77µM*,DNA binder FP=i
CS(=O)(=O)N1CC2(C1)[C@@H](c1ccccc1)[C@@H](CO)N2CCC(F)(F)F,0.4,-1.6,nt,nt,nt,nt,nt,
CN(C)c1ccc(-c2cc(O)c3ncccc3c2)cc1,-11.8,15.1,5.8,nt,-3.7,1.0,nt,
COc1cccc(NC(=O)Nc2ccc3c(c2)OC[C@H](C)NC[C@@H](C)[C@H](OC)CN(C)C3=O)c1,25.8,7.2,-7.0,nt,nt,-4.9,nt,
Cc1ccccc1Cn1c2ccccc2c2cnn(CC(=O)NCCCN3CCOCC3)c(=O)c21,-5.6,0.6,-23.8,9.4,3.1,5.8,nt,
Cc1c(C)n(Cc2ccccc2)c2ccc(C(=O)OCCN(C)C)cc12,65.9*,27.7*,nt,50.5*,-5.9,30.9,-28.5%,DNA binder FP=i;AlphaScreen art=-18.8%
COc1ccc(N=C2S/C(=C\c3ccc(Cl)c([N+](=O)[O-])c3)C(=O)N2CCN(C)C)cc1,53.5*,26.0*,-2.6,1.0,-8.9,24.4,6.7µM*,DNA binder FP=i
